A short description of series [1]: Inhibition of human liver cathepsin L using Z-Phe-Arg-AMC as substrate by kinetic fluorescence assay.
Series [2] deals with T1, Calpain-1 catalytic subunit (Homo sapiens, UniProt P07384).
T1 sequence (P07384 whole entry): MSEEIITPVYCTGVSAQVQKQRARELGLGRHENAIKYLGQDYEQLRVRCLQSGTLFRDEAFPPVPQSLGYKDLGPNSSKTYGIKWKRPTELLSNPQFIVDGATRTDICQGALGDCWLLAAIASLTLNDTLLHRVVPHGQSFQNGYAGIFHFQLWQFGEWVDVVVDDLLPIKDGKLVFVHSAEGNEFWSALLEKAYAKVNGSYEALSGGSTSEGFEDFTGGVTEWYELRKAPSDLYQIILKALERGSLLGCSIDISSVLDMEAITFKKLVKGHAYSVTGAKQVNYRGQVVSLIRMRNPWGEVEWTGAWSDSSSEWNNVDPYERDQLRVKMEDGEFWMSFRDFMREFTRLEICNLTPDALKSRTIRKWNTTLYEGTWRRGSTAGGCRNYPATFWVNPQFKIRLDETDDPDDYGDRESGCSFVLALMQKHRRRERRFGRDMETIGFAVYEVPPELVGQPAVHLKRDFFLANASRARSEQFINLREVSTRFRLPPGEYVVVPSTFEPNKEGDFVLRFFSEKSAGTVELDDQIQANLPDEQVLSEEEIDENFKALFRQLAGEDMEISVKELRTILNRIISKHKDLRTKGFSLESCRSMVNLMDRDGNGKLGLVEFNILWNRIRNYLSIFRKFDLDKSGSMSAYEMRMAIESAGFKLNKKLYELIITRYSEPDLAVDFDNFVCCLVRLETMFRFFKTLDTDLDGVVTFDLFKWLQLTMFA
The series is described as follows: Inhibition of human erythrocytes calpain-1 using Suc-Leu-Tyr-AMC as substrate by kinetic fluorescence assay. Particulars: read-out: Ki.

The nature of series [3]: Selectivity ratio of Ki for human liver cathepsin B to Ki for human erythrocytes calpain-1.
The species named for series [4] is Homo sapiens. The series is described as follows: Selectivity ratio of Ki for recombinant human procathepsin K expressed in Escherichia coli to Ki for human erythrocytes calpain-1. A digest of the protocol:
(§1)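 Ki ratios from kinetic fluorescence assays. Cathepsins B (0.25 nM), L (1 nM), K (3 nM) and S (0.5 nM) in MES buffer at pH 6.0. All at room temperature; Ki by Cheng-Prusoff.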

Series [5] can be described thus: Selectivity ratio of Ki for human liver cathepsin L to Ki for human erythrocytes calpain-1.
The species named for series [6] is Homo sapiens. The series is described as follows: Selectivity ratio of Ki for recombinant human cathepsin S expressed in Escherichia coli to Ki for human erythrocytes calpain-1. Summed up:
as §1

Series [7] concerns the target Cathepsin S (Homo sapiens, UniProt P25774). The series is described as follows: Inhibition of human cathepsin S expressed in Escherichia coli using Z-Val-Val-Arg-AMC as substrate by kinetic fluorescence assay.
The target of series [8] is Cathepsin B (Homo sapiens, UniProt P07858). The series is described as follows: Inhibition of human liver cathepsin B using Z-Phe-Arg-AMC as substrate by kinetic fluorescence assay.
The target in series [9] is T2, Cathepsin K (Homo sapiens, UniProt P43235).
T2 sequence (P43235 whole entry): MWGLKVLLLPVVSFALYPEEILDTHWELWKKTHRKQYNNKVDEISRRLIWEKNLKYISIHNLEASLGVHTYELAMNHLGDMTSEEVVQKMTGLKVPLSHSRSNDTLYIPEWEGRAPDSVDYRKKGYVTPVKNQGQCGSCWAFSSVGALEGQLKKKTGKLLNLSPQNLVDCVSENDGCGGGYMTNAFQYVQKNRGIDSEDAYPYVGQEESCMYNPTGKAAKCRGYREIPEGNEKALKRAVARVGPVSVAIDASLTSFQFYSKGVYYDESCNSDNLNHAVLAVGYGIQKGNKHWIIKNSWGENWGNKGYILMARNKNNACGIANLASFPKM
The series is described as follows: Inhibition of human procathepsin K expressed in Escherichia coli using Z-Gly-Pro-Arg-AMC as substrate by kinetic fluorescence assay. A digest of the protocol: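 Cathepsin K at 3 nM, activated from E. coli-expressed recombinant human procathepsin K. Substrate 10 µM Z-Gly-Pro-Arg-AMC in MES/EDTA/Brij 35/L-cysteine buffer, pH 6.0, room temperature. Ki obtained via Cheng-Prusoff from IC50. Mean of 2–4 curves.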

For series [10], the target named is Cathepsin C (Dipeptidyl peptidase 1) (Homo sapiens, UniProt P53634). The series is described as follows: Inhibition of Cathepsin C (unknown origin) at 10 uM.
Series [11] concerns the target T3, Pro-cathepsin H (Homo sapiens) (UniProt P09668).
T3 sequence (whole entry): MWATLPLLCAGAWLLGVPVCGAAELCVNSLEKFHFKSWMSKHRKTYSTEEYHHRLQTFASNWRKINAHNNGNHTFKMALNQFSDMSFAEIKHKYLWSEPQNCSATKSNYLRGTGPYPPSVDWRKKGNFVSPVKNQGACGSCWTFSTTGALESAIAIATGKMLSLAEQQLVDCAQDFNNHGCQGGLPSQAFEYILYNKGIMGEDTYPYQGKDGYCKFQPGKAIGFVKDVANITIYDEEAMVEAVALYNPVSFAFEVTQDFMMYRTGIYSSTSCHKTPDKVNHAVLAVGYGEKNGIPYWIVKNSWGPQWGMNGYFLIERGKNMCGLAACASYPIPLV
The series is described as follows: Inhibition of Cathepsin H (unknown origin) at 10 uM.

The target in series [12] is T4, Calpain-1 catalytic subunit (Homo sapiens) (UniProt P07384).
T4 sequence (whole entry): T1 sequence (P07384 whole entry)
The series is described as follows: Inhibition of human erythrocytes calpain-1 using Suc-Leu-Tyr-AMC as substrate in presence of up to 10 mM glutathione by kinetic fluorescence assay.

Series [13] in a line: Thiol reactivity using recombinant human full length 13C-labeled La antigen (100 to 324 residues) expressed in Escherichia coli BL21(DE3) by ALARM NMR.
The target in series [14] is T5, Carbonyl reductase [NADPH] 1 (Homo sapiens, UniProt P16152).
T5 sequence (P16152 whole entry): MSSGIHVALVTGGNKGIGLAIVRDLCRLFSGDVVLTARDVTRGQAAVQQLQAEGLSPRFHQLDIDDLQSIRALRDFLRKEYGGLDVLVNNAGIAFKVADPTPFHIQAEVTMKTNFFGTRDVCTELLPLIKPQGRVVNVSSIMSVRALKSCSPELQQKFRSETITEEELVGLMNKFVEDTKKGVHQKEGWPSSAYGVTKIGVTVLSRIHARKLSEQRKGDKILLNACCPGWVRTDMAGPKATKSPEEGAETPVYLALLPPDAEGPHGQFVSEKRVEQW
The series is described as follows: Drug level in human blood treated with [3H]-labeled N-(4-Amino-3,4-dioxo-1-phenylbutan-2-yl)-2-(3-(4-fluorophenyl)-1H-pyrazol-1-yl)nicotinamide assesseed as cytosolic carbonyl reductase-mediated compound formation. Particulars: cytosol. Format: ADME.

Series [15] concerns the target T5, Carbonyl reductase [NADPH] 1. The series is described as follows: Drug level in human hepatocytes treated with [3H]-labeled N-(4-Amino-3,4-dioxo-1-phenylbutan-2-yl)-2-(3-(4-fluorophenyl)-1H-pyrazol-1-yl)nicotinamide assesseed as cytosolic carbonyl reductase-mediated compound formation. It is filed as ADME, cell-based.
The nature of series [16]: Drug level in monkey blood treated with [3H]-labeled N-(4-Amino-3,4-dioxo-1-phenylbutan-2-yl)-2-(3-(4-fluorophenyl)-1H-pyrazol-1-yl)nicotinamide assesseed as cytosolic carbonyl reductase-mediated compound formation. It is filed as ADME, Macaca mulatta. Particulars: rhesus monkey, cytosol.
A short description of series [17]: Drug level in monkey hepatocytes treated with [3H]-labeled N-(4-Amino-3,4-dioxo-1-phenylbutan-2-yl)-2-(3-(4-fluorophenyl)-1H-pyrazol-1-yl)nicotinamide assesseed as cytosolic carbonyl reductase-mediated compound formation. Format: ADME, cell-based, Macaca mulatta. Particulars: rhesus monkey.
The target in series [18] is T6, Calpain-1 catalytic subunit (Rattus norvegicus) (UniProt P97571).
T6 sequence (whole entry): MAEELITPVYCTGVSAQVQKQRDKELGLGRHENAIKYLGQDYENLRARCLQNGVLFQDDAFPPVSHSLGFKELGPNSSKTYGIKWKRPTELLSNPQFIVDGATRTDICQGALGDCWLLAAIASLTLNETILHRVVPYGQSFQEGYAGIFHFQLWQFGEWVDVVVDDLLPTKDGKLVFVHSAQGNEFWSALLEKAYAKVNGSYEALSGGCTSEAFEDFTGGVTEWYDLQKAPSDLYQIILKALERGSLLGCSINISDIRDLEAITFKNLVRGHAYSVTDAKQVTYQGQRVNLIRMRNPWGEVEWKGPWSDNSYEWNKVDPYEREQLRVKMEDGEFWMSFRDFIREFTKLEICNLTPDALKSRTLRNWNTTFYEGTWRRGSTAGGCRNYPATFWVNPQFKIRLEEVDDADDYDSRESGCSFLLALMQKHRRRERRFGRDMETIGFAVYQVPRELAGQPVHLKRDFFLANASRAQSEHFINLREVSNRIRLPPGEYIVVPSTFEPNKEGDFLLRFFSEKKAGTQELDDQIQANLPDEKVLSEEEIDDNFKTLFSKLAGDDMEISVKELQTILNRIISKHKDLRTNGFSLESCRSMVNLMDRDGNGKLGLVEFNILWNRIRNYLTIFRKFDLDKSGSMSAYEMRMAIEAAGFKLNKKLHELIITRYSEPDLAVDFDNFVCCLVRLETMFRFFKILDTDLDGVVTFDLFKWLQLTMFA
The series is described as follows: (§2) Inhibition of calpain-1 in rat hippocampal slices assessed as prevention of NMDA-induced spectrin cleavage preincubated for 30 mins followed by NMDA addition measured after 5 hrs by Western blot analysis. A digest of the protocol: (§3)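 Organotypic rat hippocampal slice cultures kept 6–8 days in 2% serum medium; 30 min inhibitor pre-incubation, then 10 µM NMDA for 5 h at 34°C, 5% CO2. Slices lysed; 150/145 kDa spectrin breakdown products quantified by densitometric Western blot with anti-spectrin alpha chain antibody.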

For series [19], the target named is T7, Calpain-1 catalytic subunit (Rattus norvegicus, UniProt P97571).
T7 sequence (P97571 whole entry): T6 sequence (whole entry)
Described as §2. A digest of the protocol:
as §3

The nature of series [20]: Solubility of the compound. Format: physicochemical.

As a reminder, the Ki is the dissociation constant of the complex between target and ligand, obtained from inhibition or displacement. Usually inhibition stands for the drop in the measured response relative to a control, in per cent. As usually defined, the IC50 is the concentration that gives 50% inhibition.

The source made the active and inactive calls. The calls are words filed in the database; no cut-off is given here.

Chain of Cathepsin S (P25774 whole entry): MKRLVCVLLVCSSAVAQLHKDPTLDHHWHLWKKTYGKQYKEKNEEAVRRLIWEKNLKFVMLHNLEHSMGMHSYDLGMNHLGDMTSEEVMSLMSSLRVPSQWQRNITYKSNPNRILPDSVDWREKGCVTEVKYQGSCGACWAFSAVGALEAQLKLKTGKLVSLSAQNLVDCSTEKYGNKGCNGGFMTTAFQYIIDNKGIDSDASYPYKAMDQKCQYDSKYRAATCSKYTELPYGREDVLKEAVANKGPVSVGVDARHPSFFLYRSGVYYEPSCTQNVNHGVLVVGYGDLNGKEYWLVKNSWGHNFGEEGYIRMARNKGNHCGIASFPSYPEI
Chain of Cathepsin C (Dipeptidyl peptidase 1) (P53634 25-134 limits assumed): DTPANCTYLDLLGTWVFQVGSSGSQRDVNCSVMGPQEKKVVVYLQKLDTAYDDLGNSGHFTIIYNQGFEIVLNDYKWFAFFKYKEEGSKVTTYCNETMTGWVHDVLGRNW
Chain of Cathepsin C (Dipeptidyl peptidase 1) (P53634 231-394 limits assumed): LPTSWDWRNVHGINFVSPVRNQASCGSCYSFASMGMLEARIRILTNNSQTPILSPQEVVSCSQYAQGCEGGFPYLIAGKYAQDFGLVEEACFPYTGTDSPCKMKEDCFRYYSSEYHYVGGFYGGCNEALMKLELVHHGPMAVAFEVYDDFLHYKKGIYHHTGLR
Chain of Cathepsin C (Dipeptidyl peptidase 1) (P53634 395-463 limits assumed): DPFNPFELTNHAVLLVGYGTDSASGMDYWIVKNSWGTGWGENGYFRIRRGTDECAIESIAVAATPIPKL

For `CCN(CC)Cc1ccc(/C=C/c2ccccc2C(=O)NC(Cc2ccccc2)C(=O)C(N)=O)cc1` (configuration not stated), the Ki in [1] stood at 0.137 µM; in [2] it was 0.056 µM; in series [7], 3.29 µM; in series [8], 0.028 µM; in series [9], 0.0018 µM. Further, the “Ratio Ki” value in [3] was under 1; in series [4], under 0.1; in [5], 2.5; in [6] it was 59. The compound also registered an inhibition at 10 µM in series [10] of 94%. In series [11], this compound had an inhibition of 84%. Moreover, in [12], the inhibition result is “Active”. Besides, the Thiol reactivity result in series [13] is “Metabolite not detected”.
With `NC(=O)C(O)C(Cc1ccccc1)NC(=O)c1cccnc1-n1ccc(-c2ccc(F)cc2)n1` (configuration not stated), the Drug metabolism result in [14], in [15], in series [16] and in series [17] was “Metabolite_Detected” in each case.
On to `NC(=O)C(=O)C(Cc1ccccc1)NC(=O)c1cccnc1-n1cc2c(n1)-c1ccccc1OC2` (configuration not stated), for which the Ki in series [2] amounted to 0.008 µM. The “Ratio Ki” value in series [3] was 29; in series [4] it was 47; in [5] it was 278; in series [6] it was over 500. Further, the fIC50 in [18] came out at 65 nM. For the same compound, the IC50 in [19] amounted to 2.02 µM. Besides, the solubility result in series [20] is given as “Insoluble”. In [12], the inhibition entry was “Active”. Besides, the Thiol reactivity result in series [13] is reported as “Metabolite not detected”.

(Values after ChEMBL document CHEMBL4038338 (J Med Chem, 2017).)
